From ChEMBL document CHEMBL1132491, “Benzimidazole derivatives. 2. Synthesis and structure-activity relationships of new azabicyclic benzimidazole-4-carboxylic acid derivatives with affinity for serotoninergic 5-HT(3) receptors” (J Med Chem, 1999)

Experiments:
[1] = biological target: T1, Serotonin 3 (5-HT3) receptor (Rattus norvegicus, UniProt P35563+Q9JJ16); assay: In vitro affinity at serotonergic 5-hydroxytryptamine 3 receptor by radioligand binding assay, using [3H]-LY 278584 in rat cerebral cortex membranes.; assay type: cell membranes
T1 sequence (P35563 whole entry): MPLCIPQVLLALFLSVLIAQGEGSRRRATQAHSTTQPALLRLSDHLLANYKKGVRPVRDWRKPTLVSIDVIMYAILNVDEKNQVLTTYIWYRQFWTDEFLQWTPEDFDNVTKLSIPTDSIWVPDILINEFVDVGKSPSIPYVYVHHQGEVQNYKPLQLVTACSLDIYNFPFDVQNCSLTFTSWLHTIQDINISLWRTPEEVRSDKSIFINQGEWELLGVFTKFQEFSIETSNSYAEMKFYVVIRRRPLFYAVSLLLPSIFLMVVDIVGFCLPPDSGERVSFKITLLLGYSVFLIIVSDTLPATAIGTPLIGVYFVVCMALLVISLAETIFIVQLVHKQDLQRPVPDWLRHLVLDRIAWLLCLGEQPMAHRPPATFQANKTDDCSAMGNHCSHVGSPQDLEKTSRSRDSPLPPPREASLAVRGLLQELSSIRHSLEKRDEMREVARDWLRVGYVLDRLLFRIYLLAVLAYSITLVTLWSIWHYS
T1 sequence (Q9JJ16 whole entry): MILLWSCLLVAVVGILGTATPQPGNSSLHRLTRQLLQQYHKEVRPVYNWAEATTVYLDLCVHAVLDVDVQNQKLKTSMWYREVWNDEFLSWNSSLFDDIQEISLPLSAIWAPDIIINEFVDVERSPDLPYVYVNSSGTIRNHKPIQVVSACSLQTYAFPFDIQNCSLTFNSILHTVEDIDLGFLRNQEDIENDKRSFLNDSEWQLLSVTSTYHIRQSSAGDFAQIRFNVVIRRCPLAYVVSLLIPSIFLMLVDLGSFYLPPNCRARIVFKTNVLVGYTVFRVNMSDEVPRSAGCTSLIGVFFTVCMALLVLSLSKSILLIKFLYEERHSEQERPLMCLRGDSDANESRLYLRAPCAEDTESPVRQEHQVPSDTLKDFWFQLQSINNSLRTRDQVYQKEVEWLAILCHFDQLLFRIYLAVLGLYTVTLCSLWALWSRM
Procedure, shortened: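 Rat cerebral cortex membranes prepared in 0.32 M sucrose, then washed in 50 mM Tris-HCl pH 7.4 and preincubated at 37 °C for 10 min. About 2 mg/mL protein incubated 30 min at 25 °C with 0.7 nM [3H]LY 278584 and six competitor concentrations. Buffer contained pargyline, ascorbate and CaCl2. Nonspecific binding defined with 10 μM 5-HT. Triplicates, filtration, scintillation counting. Ki from IC50 via Cheng–Prusoff, means of 2–4 assays.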

[2] = biological target: 5-hydroxytryptamine receptor 4 (Rattus norvegicus, UniProt Q62758); assay: In vitro affinity at serotonergic 5-hydroxytryptamine 4 receptor by radioligand binding assay using [3H]GR-113808 in rat striatum membranes.; assay type: cell membranes
Cavia porcellus [3] = species on record: Cavia porcellus; assay: Single-point analysis using 5(10e-9) M concentration of the antagonist (pA2= -log([B]/concentration ratio-1); [B] =concentration of the antagonist).; assay type: functional; conditions: read-out: pA2 (converted)
Procedure, shortened: (§1)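 Ileal strip preparation with methysergide 10^-6 M present. Paired noncumulative 5-HT curves are run, with the antagonist at 5×10^-9 M added 30 min before the second curve. The concentration ratio is taken at the 5-HT level giving 50% of the control maximum in the ≥10^-6 M phase. Single-point pA2 = −log([B]/(CR−1)) (Furchgott).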

[4] = biological target: Serotonin 3 (5-HT3) receptor (Homo sapiens) (UniProt P46098+A5X5Y0+O95264+Q70Z44+Q8WXA8); conditions: Cavia porcellus; Ileum
Cavia porcellus [5] = species on record: Cavia porcellus; assay: Single-point analysis using 5(10e-9) M concentration of the antagonist (pA2= -log([B]/concentration ratio-1); [B] =concentration of the antagonist); assay type: functional; conditions: read-out: pA2 (converted); procedure, shortened: as §1
[6] = biological target: T1, Serotonin 3 (5-HT3) receptor; assay: Compound was evaluated for its in vitro affinity at serotonergic 5-hydroxytryptamine 3 receptor by radioligand binding assay, using [3H]-LY 278584 in rat cerebral cortex membranes.; assay type: cell membranes

5-hydroxytryptamine receptor 4, sequence (Q62758 whole entry): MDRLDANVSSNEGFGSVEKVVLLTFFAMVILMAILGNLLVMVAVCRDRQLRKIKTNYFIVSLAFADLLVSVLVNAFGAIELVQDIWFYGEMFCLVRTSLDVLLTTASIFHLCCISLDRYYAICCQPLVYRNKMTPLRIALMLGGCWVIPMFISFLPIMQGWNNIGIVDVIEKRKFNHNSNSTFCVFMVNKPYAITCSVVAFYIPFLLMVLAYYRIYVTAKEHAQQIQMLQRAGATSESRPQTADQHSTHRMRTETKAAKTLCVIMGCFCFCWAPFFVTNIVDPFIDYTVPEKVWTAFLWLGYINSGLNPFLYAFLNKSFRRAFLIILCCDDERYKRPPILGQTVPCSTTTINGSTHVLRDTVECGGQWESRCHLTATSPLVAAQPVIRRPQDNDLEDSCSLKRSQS

| SMILES | Ki [1] [nM] | Ki [2] [nM] | other results |
| --- | --- | --- | --- |
| CN1C2CCC1CC(NC(=O)c1cccc3[nH]cnc13)C2 (stereo not given) | 118 | > 10000 |  |
| Cc1nccn1CC1CCc2c(c3ccccc3n2C)C1=O (stereo not given) [ONDANSETRON] |  |  | Kb (Cavia porcellus [3]): 0.126 nM; ED50 [4]: 43000 nM |
| O=C(NC1CN2CCC1CC2)c1cc(Br)c([N+](=O)[O-])c2nc[nH]c12 (stereo not given) | 8.8 | > 10000 |  |
| O=C(NC1CN2CCC1CC2)c1cc(Cl)c([N+](=O)[O-])c2nc[nH]c12 (stereo not given) | 5.2 | > 1000 |  |
| O=C(N[C@@H]1CN2CCC1CC2)c1cc(Cl)c([N+](=O)[O-])c2nc[nH]c12 | 1.7 | > 1000 | Kb (Cavia porcellus [5]): 0.794 nM; ED50 [4]: 68000 nM |
| CN1C2CCCC1CC(OC(=O)c1cccc3nc[nH]c13)C2 (stereo not given) |  |  | Ki [6]: 678 nM |
| O=C(N[C@@H]1CN2CCC1CC2)c1cc(Br)cc2nc[nH]c12 | 0.28 | 38.3 |  |
| CN1C2CCCC1CC(OC(=O)c1cc(Cl)cc3[nH]cnc13)C2 (stereo not given) | 88.7 |  |  |
| O=C(N[C@@H]1CN2CCC1CC2)c1cc(Cl)cc2nc[nH]c12 | 0.13 | > 10000 | Kb (Cavia porcellus [5]): 0.126 nM; ED50 [4]: 17000 nM |
| CN1C2CCC1CC(NC(=O)c1cc(Cl)cc3nc[nH]c13)C2 (stereo not given) | 16.6 | 319 |  |
| CCC1CCN(C)C[C@H]1NC(=O)c1cccc2[nH]cnc12 (stereo not given in full) | 2.6 | > 1000 | Kb (Cavia porcellus [5]): 0.251 nM |
| Nc1c(Cl)cc(C(=O)NC2CN3CCC2CC3)c2[nH]cnc12 (stereo not given) | 0.24 | 187 |  |
| Nc1c(Br)cc(C(=O)NC2CN3CCC2CC3)c2[nH]cnc12 (stereo not given) | 0.42 | 227 |  |
| CN1C2CCCC1CC(NC(=O)c1nn(C)c3ccccc13)C2 (stereo not given) [GRANISETRON] |  | > 1000 |  |
| Nc1ccc(C(=O)NC2CN3CCC2CC3)c2[nH]cnc12 (stereo not given) | 2.4 | 779 |  |
| CN1C2CCC1CC(OC(=O)c1cc(Cl)cc3[nH]cnc13)C2 (stereo not given) | 61.2 | 356 |  |
| CN1C2CCCC1CC(NC(=O)c1cccc3[nH]cnc13)C2 (stereo not given) | 230 | > 10000 |  |
| CN1C2CCC1CC(OC(=O)c1cccc3[nH]cnc13)C2 (stereo in doubt; 23) |  | > 10000 | Ki [6]: > 1000 nM |
| O=C(N[C@H]1CN2CCC1CC2)c1cc(Br)cc2nc[nH]c12 | 3.4 | 270 |  |
| O=C(NC1CN2CCC1CC2)c1cc(Br)cc2nc[nH]c12 (stereo not given) | 0.29 | 168 |  |
| CCC1CCN(C)C[C@@H]1NC(=O)c1cccc2nc[nH]c12 (stereo not given in full) | 38.3 | > 10000 |  |
| O=C(N[C@H]1CN2CCC1CC2)c1cc(Cl)cc2nc[nH]c12 | 0.76 | 205 |  |
| CN1C2CCC1CC(OC(=O)c1cccc3[nH]cnc13)C2 (stereo in doubt; 24) |  | > 10000 | Ki [6]: > 1000 nM |
| CN1C2CCCC1CC(NC(=O)c1cc(Cl)cc3nc[nH]c13)C2 (stereo not given) | 83 | > 1000 |  |
